Source: ChEMBL document CHEMBL3272255, “Substituted alpah-methylbenzyl and tricyclic arylalkyl lactamimides as inhibitors of blood platelet aggregation” (J Med Chem, 1976)

What was measured:
Cavia porcellus [1] = assay: Antiplatelet activity in guinea pig assessed as inhibition of 0.45 ug/ml ADP-induced platelet aggregation measured as area between aggregation curve and baseline transmittance at 100 mg/kg, po for 4 days measured at 2 hrs post last dose by aggregometric analysis relative to control; assay type: functional
How it was run: (§1)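 Guinea pigs were dosed by stomach tube at the stated dose daily for 4 days, with an untreated control group kept in parallel. Blood was taken by heart puncture 2 h after the last dose, and citrated PRP was isolated and adjusted. ADP was added in vitro. Total response was the area between the aggregation curve and baseline transmittance over 5 min, measured by planimeter. Percent inhibition came from group-average total response, treated vs control.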

Cavia porcellus [2] = assay: Antiplatelet activity in guinea pig assessed as 0.45 ug/ml ADP-induced platelet aggregation measured as change in light transmittance at 100 mg/kg, po for 1 day by aggregometric analysis; settings: 24 h
Cavia porcellus [3] = assay: Antiplatelet activity in guinea pig assessed as inhibition of 0.8 ug/ml ADP-induced platelet aggregation measured as area between aggregation curve and baseline transmittance at 30 mg/kg, po for 4 days measured at 2 hrs post last dose by aggregometric analysis relative to control; assay type: functional; how it was run: as §1
Cavia porcellus [4] = assay: Toxicity in guinea pig assessed as mortality at 300 mg/kg, po measured after third dose; assay type: organism-based; design: dose 300 mg/kg, route oral; settings: in vivo
Cavia porcellus [5] = assay: Antiplatelet activity in guinea pig assessed as inhibition of 0.8 ug/ml ADP-induced platelet aggregation measured as change in light transmittance at 100 mg/kg, po for 1 day by aggregometric analysis relative to control; assay type: functional; settings: 24 h
Cavia porcellus [6] = assay: Antiplatelet activity in guinea pig assessed as inhibition of 0.25 ug/ml ADP-induced platelet aggregation measured as area between aggregation curve and baseline transmittance at 30 mg/kg, po for 4 days measured at 2 hrs post last dose by aggregometric analysis relative to control; assay type: functional; how it was run: as §1
Cavia porcellus [7] = assay: Antiplatelet activity in guinea pig assessed as inhibition of 0.4 ug/ml ADP-induced platelet aggregation measured as change in light transmittance at 10 mg/kg, po for 4 days measured at 2 hrs post last dose by aggregometric analysis relative to control; assay type: functional
How it was run: (§2)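 Dosing was oral by stomach tube for 4 days, alongside an untreated control group. Blood was drawn by heart puncture 2 h after the final dose, then citrated PRP was isolated and adjusted for aggregometry. ADP was added in vitro at the stated concentration. The read-out was the maximum increase in light transmittance (ΔT); group means were compared, treated vs control.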

Cavia porcellus [8] = assay: Antiplatelet activity in guinea pig assessed as inhibition of 0.45 ug/ml ADP-induced platelet aggregation measured as area between aggregation curve and baseline transmittance at 100 mg/kg, po for 1 day by aggregometric analysis relative to control; assay type: functional; settings: 24 h
[9] = Antiplatelet activity in human platelet rich plasma assessed as inhibition of ADP-induced platelet aggregation at 10 ug/ml after 20 mins by aggregometric analysis relative to control; assay type: functional
How it was run: (§3)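 Human blood came from fasting donors who had taken no drugs for 5 days. It was citrated 1:9 with 3.8% sodium citrate. PRP was prepared at 100g for 10 min and PPP at 1500g for 15 min, and PRP was diluted with autologous PPP to 400000 platelets/mm³. Compound or saline control was incubated 20 min at 37°, then ADP was added at 2 μg/ml final. Percent inhibition was calculated from maximal ΔT, test vs control.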

Cavia porcellus [10] = assay: Antiplatelet activity in guinea pig assessed as inhibition of 0.8 ug/ml ADP-induced platelet aggregation measured as change in light transmittance at 10 mg/kg, po for 4 days measured at 2 hrs post last dose by aggregometric analysis relative to control; assay type: functional; how it was run: as §2
Cavia porcellus [11] = assay: Antiplatelet activity in guinea pig assessed as inhibition of 0.25 ug/ml ADP-induced platelet aggregation measured as change in light transmittance at 30 mg/kg, po for 4 days measured at 2 hrs post last dose by aggregometric analysis relative to control; assay type: functional; how it was run: as §2
Cavia porcellus [12] = assay: Antiplatelet activity in guinea pig assessed as inhibition of 0.35 ug/ml ADP-induced platelet aggregation measured as change in light transmittance at 30 mg/kg, po for 4 days measured at 2 hrs post last dose by aggregometric analysis relative to control; assay type: functional; how it was run: as §2
Cavia porcellus [13] = assay: Antiplatelet activity in guinea pig assessed as inhibition of 0.8 ug/ml ADP-induced platelet aggregation measured as area between aggregation curve and baseline transmittance at 100 mg/kg, po for 1 day by aggregometric analysis relative to control; assay type: functional; settings: 24 h
Cavia porcellus [14] = assay: Antiplatelet activity in guinea pig assessed as inhibition of 0.8 ug/ml ADP-induced platelet aggregation measured as change in light transmittance at 30 mg/kg, po for 4 days measured at 2 hrs post last dose by aggregometric analysis relative to control; assay type: functional; how it was run: as §2
Cavia porcellus [15] = assay: Antiplatelet activity in guinea pig assessed as inhibition of 0.45 ug/ml ADP-induced platelet aggregation measured as change in light transmittance at 30 mg/kg, po for 4 days measured at 2 hrs post last dose by aggregometric analysis relative to control; assay type: functional; how it was run: as §2
Cavia porcellus [16] = assay: Antiplatelet activity in guinea pig assessed as inhibition of 0.8 ug/ml ADP-induced platelet aggregation measured as area between aggregation curve and baseline transmittance at 100 mg/kg, po for 4 days measured at 2 hrs post last dose by aggregometric analysis relative to control; assay type: functional; how it was run: as §1
[17] = Antiplatelet activity in human platelet rich plasma assessed as platelet factor-3 release at 300 ug/ml after 20 mins relative to control
Cavia porcellus [18] = assay: Antiplatelet activity in guinea pig assessed as inhibition of 0.4 ug/ml ADP-induced platelet aggregation measured as area between aggregation curve and baseline transmittance at 10 mg/kg, po for 4 days measured at 2 hrs post last dose by aggregometric analysis relative to control; assay type: functional; how it was run: as §1
Cavia porcellus [19] = assay: Antiplatelet activity in guinea pig assessed as 0.45 ug/ml ADP-induced platelet aggregation measured as change in light transmittance at 100 mg/kg, po for 4 days measured at 2 hrs post last dose by aggregometric analysis
[20] = Antiplatelet activity in human platelet rich plasma assessed as inhibition of ADP-induced platelet aggregation at 100 ug/ml after 20 mins by aggregometric analysis relative to control; assay type: functional; how it was run: as §3
[21] = Antiplatelet activity in human platelet rich plasma assessed as inhibition of ADP-induced platelet aggregation at 30 ug/ml after 20 mins by aggregometric analysis relative to control; assay type: functional; how it was run: as §3
Cavia porcellus [22] = assay: Antiplatelet activity in guinea pig assessed as inhibition of 0.45 ug/ml ADP-induced platelet aggregation measured as area between aggregation curve and baseline transmittance at 30 mg/kg, po for 4 days measured at 2 hrs post last dose by aggregometric analysis relative to control; assay type: functional; how it was run: as §1
Cavia porcellus [23] = assay: Antiplatelet activity in guinea pig assessed as inhibition of 0.35 ug/ml ADP-induced platelet aggregation measured as area between aggregation curve and baseline transmittance at 30 mg/kg, po for 4 days measured at 2 hrs post last dose by aggregometric analysis relative to control; assay type: functional; how it was run: as §1
Cavia porcellus [24] = assay: Antiplatelet activity in guinea pig assessed as inhibition of 0.8 ug/ml ADP-induced platelet aggregation measured as change in light transmittance at 100 mg/kg, po for 4 days measured at 2 hrs post last dose by aggregometric analysis relative to control; assay type: functional; how it was run: as §2
Cavia porcellus [25] = assay: Antiplatelet activity in guinea pig assessed as inhibition of 0.8 ug/ml ADP-induced platelet aggregation measured as area between aggregation curve and baseline transmittance at 10 mg/kg, po for 4 days measured at 2 hrs post last dose by aggregometric analysis relative to control; assay type: functional; how it was run: as §1

Work on CCCC(C/N=C1/CCCCCN1)(c1ccccc1)c1ccccc1.Cl yielded an inhibition in vivo at 100 mg/kg (Cavia porcellus [1]) of 70%, a ΔT % at 100 mg/kg (Cavia porcellus [2]) of 21.4% and an inhibition in vivo at 30 mg/kg (Cavia porcellus [3]) of 14%. The Activity (Cavia porcellus [4]) was “Toxic”, the ΔT % at 100 mg/kg (Cavia porcellus [5]) was 36% and the inhibition in vivo at 30 mg/kg (Cavia porcellus [6]) was 63%. For the same molecule, the ΔT % at 10 mg/kg (Cavia porcellus [7]) was 14.6%, the inhibition in vivo at 100 mg/kg (Cavia porcellus [8]) was 13% and the inhibition at 10 µg/mL [9] was 1%. The ΔT % at 10 mg/kg (Cavia porcellus [10]) was 35.2%, the ΔT % at 30 mg/kg (Cavia porcellus [11]) was 21.2% and the ΔT % at 30 mg/kg (Cavia porcellus [12]) was 24.8%. The inhibition in vivo at 100 mg/kg (Cavia porcellus [13]) was 12%, the ΔT % at 30 mg/kg (Cavia porcellus [14]) was 35.3% and the ΔT % at 30 mg/kg (Cavia porcellus [15]) was 19.7%. The inhibition in vivo at 100 mg/kg (Cavia porcellus [16]) was 20%, the “%max” value [17] was 0.13% and the inhibition in vivo at 10 mg/kg (Cavia porcellus [18]) was 21%. The ΔT % at 100 mg/kg (Cavia porcellus [19]) was 34.3%, the inhibition at 100 µg/mL [20] was 100% and the inhibition at 30 µg/mL [21] was 57%. For the same molecule, the inhibition in vivo at 30 mg/kg (Cavia porcellus [22]) was 18%, the inhibition in vivo at 30 mg/kg (Cavia porcellus [23]) was 55% and the ΔT % at 100 mg/kg (Cavia porcellus [24]) was 62.7%. It also gave an inhibition in vivo at 10 mg/kg (Cavia porcellus [25]) of 26%.
